In ChEMBL document CHEMBL4689842, “EUbOPEN Chemogenomics Library wave 1” (2021):

Columns and labels:
U2OS = test: Multiplex assay against U2OS; assay type: toxicity, cell-based; conditions: human
Procedure, shortened: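 Live cells carried four stains from seeding: Hoechst33342, BioTracker Green Microtubule Cytoskeleton Dye, MitoTracker Red and Annexin V Alexa Fluor 680. They were imaged on a CQ1 microscope at 37°C and 5% CO2 after compound addition. Using CellPathfinder machine-learning gating, cells were split into Hoechst high-intensity objects or normal cells, normal cells into healthy, pyknosed or fragmented nuclei, and pyknosed cells into mitotic or apoptotic; tubulin, mitochondrial-mass and membrane-permeability phenotypes are per cents of healthy-nucleus cells.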

HEK-293T = test: Incucyte cell viability with HEK293T; assay type: toxicity, cell-based; conditions: human, 10 µM, compound concentration 10 uM; also: filed as whole numbers so only -1 and 0 and 1 occur
[1] = 12 h, 1 µM, compound concentration 1 uM, replicate 1
[2] = 12 h, 1 µM, compound concentration 1 uM, replicate 2
[3] = 12 h, 10 µM, compound concentration 10 uM, replicate 1
[4] = 12 h, 10 µM, compound concentration 10 uM, replicate 2
[5] = 24 h, 1 µM, compound concentration 1 uM, replicate 1
[6] = 24 h, 1 µM, compound concentration 1 uM, replicate 2
[7] = 24 h, 10 µM, compound concentration 10 uM, replicate 1
[8] = 24 h, 10 µM, compound concentration 10 uM, replicate 2
[9] = 48 h, 1 µM, compound concentration 1 uM, replicate 1
[10] = 48 h, 1 µM, compound concentration 1 uM, replicate 2
[11] = 48 h, 10 µM, compound concentration 10 uM, replicate 1
[12] = 48 h, 10 µM, compound concentration 10 uM, replicate 2

Q: Which results are given for `Cl.Cl.Nc1ncnc2c1c(-c1cccc(OCc3ccccc3)c1)cn2[C@H]1C[C@@H](CN2CCC2)C1`?
A: Population Apoptotic (%) (U2OS; [1]): 33%; Population Fragmented Nuclei (%) (U2OS; [1]): 13%; Population Healthy Nuclei (%) (U2OS; [1]): 70%; Population Hoechst High Intensity Objects (%) (U2OS; [1]): 5%; Population Membrane Permeable-Phenotype (%) (U2OS; [1]): 8%; Population Mitochondria Different-Phenotype (%) (U2OS; [1]): 58%; Population Mitotic Cells (%) (U2OS; [1]): 66%; Population Normal (%) (U2OS; [1]): 94%; Population Pyknosed Nuclei (%) (U2OS; [1]): 16%; Population Tubulin-Different-Phenotype (%) (U2OS; [1]): 38%; Total Cell Count (U2OS; [1]): 176; Population Apoptotic (%) (U2OS; [2]): 29%; Population Fragmented Nuclei (%) (U2OS; [2]): 11%; Population Healthy Nuclei (%) (U2OS; [2]): 67%; Population Hoechst High Intensity Objects (%) (U2OS; [2]): 6%; Population Membrane Permeable-Phenotype (%) (U2OS; [2]): 3%; Population Mitochondria Different-Phenotype (%) (U2OS; [2]): 71%; Population Mitotic Cells (%) (U2OS; [2]): 70%; Population Normal (%) (U2OS; [2]): 93%; Population Pyknosed Nuclei (%) (U2OS; [2]): 20%; Population Tubulin-Different-Phenotype (%) (U2OS; [2]): 52%; Total Cell Count (U2OS; [2]): 55; Population Apoptotic (%) (U2OS; [3]): 81%; Population Fragmented Nuclei (%) (U2OS; [3]): 23%; Population Healthy Nuclei (%) (U2OS; [3]): 41%; Population Hoechst High Intensity Objects (%) (U2OS; [3]): 9%; Population Membrane Permeable-Phenotype (%) (U2OS; [3]): 67%; Population Mitochondria Different-Phenotype (%) (U2OS; [3]): 100%; Population Mitotic Cells (%) (U2OS; [3]): 18%; Population Normal (%) (U2OS; [3]): 90%; Population Pyknosed Nuclei (%) (U2OS; [3]): 35%; Population Tubulin-Different-Phenotype (%) (U2OS; [3]): 100%; Total Cell Count (U2OS; [3]): 135; Population Apoptotic (%) (U2OS; [4]): 85%; Population Fragmented Nuclei (%) (U2OS; [4]): 22%; Population Healthy Nuclei (%) (U2OS; [4]): 47%; Population Hoechst High Intensity Objects (%) (U2OS; [4]): 8%; Population Membrane Permeable-Phenotype (%) (U2OS; [4]): 77%; Population Mitochondria Different-Phenotype (%) (U2OS; [4]): 97%; Population Mitotic Cells (%) (U2OS; [4]): 14%; Population Normal (%) (U2OS; [4]): 91%; Population Pyknosed Nuclei (%) (U2OS; [4]): 29%; Population Tubulin-Different-Phenotype (%) (U2OS; [4]): 97%; Total Cell Count (U2OS; [4]): 90; Population Apoptotic (%) (U2OS; [5]): 56%; Population Fragmented Nuclei (%) (U2OS; [5]): 10%; Population Healthy Nuclei (%) (U2OS; [5]): 69%; Population Hoechst High Intensity Objects (%) (U2OS; [5]): 4%; Population Membrane Permeable-Phenotype (%) (U2OS; [5]): 5%; Population Mitochondria Different-Phenotype (%) (U2OS; [5]): 62%; Population Mitotic Cells (%) (U2OS; [5]): 43%; Population Normal (%) (U2OS; [5]): 95%; Population Pyknosed Nuclei (%) (U2OS; [5]): 20%; Population Tubulin-Different-Phenotype (%) (U2OS; [5]): 34%; Total Cell Count (U2OS; [5]): 176; Population Apoptotic (%) (U2OS; [6]): 28%; Population Fragmented Nuclei (%) (U2OS; [6]): 13%; Population Healthy Nuclei (%) (U2OS; [6]): 64%; Population Hoechst High Intensity Objects (%) (U2OS; [6]): 6%; Population Membrane Permeable-Phenotype (%) (U2OS; [6]): 4%; Population Mitochondria Different-Phenotype (%) (U2OS; [6]): 68%; Population Mitotic Cells (%) (U2OS; [6]): 71%; Population Normal (%) (U2OS; [6]): 93%; Population Pyknosed Nuclei (%) (U2OS; [6]): 21%; Population Tubulin-Different-Phenotype (%) (U2OS; [6]): 39%; Total Cell Count (U2OS; [6]): 50; Population Apoptotic (%) (U2OS; [7]): 90%; Population Fragmented Nuclei (%) (U2OS; [7]): 25%; Population Healthy Nuclei (%) (U2OS; [7]): 30%; Population Membrane Permeable-Phenotype (%) (U2OS; [7]): 92%; Population Mitochondria Different-Phenotype (%) (U2OS; [7]): 100%; Population Mitotic Cells (%) (U2OS; [7]): 9%; Population Pyknosed Nuclei (%) (U2OS; [7]): 43%; Population Tubulin-Different-Phenotype (%) (U2OS; [7]): 100%; Total Cell Count (U2OS; [7]): 157; Population Apoptotic (%) (U2OS; [8]): 92%; Population Fragmented Nuclei (%) (U2OS; [8]): 21%; Population Healthy Nuclei (%) (U2OS; [8]): 35%; Population Hoechst High Intensity Objects (%) (U2OS; [8]): 9%; Population Membrane Permeable-Phenotype (%) (U2OS; [8]): 93%; Population Mitochondria Different-Phenotype (%) (U2OS; [8]): 96%; Population Mitotic Cells (%) (U2OS; [8]): 7%; Population Normal (%) (U2OS; [8]): 90%; Population Pyknosed Nuclei (%) (U2OS; [8]): 42%; Population Tubulin-Different-Phenotype (%) (U2OS; [8]): 96%; Total Cell Count (U2OS; [8]): 104; Population Apoptotic (%) (U2OS; [9]): 65%; Population Fragmented Nuclei (%) (U2OS; [9]): 10%; Population Healthy Nuclei (%) (U2OS; [9]): 73%; Population Hoechst High Intensity Objects (%) (U2OS; [9]): 2%; Population Membrane Permeable-Phenotype (%) (U2OS; [9]): 4%; Population Mitochondria Different-Phenotype (%) (U2OS; [9]): 34%; Population Mitotic Cells (%) (U2OS; [9]): 34%; Population Normal (%) (U2OS; [9]): 97%; Population Pyknosed Nuclei (%) (U2OS; [9]): 16%; Population Tubulin-Different-Phenotype (%) (U2OS; [9]): 23%; Total Cell Count (U2OS; [9]): 182; Population Apoptotic (%) (U2OS; [10]): 47%; Population Fragmented Nuclei (%) (U2OS; [10]): 8%; Population Healthy Nuclei (%) (U2OS; [10]): 76%; Population Hoechst High Intensity Objects (%) (U2OS; [10]): 3%; Population Membrane Permeable-Phenotype (%) (U2OS; [10]): 12%; Population Mitochondria Different-Phenotype (%) (U2OS; [10]): 44%; Population Mitotic Cells (%) (U2OS; [10]): 52%; Population Normal (%) (U2OS; [10]): 96%; Population Pyknosed Nuclei (%) (U2OS; [10]): 15%; Population Tubulin-Different-Phenotype (%) (U2OS; [10]): 26%; Total Cell Count (U2OS; [10]): 55; Population Apoptotic (%) (U2OS; [11]): 100%; Population Fragmented Nuclei (%) (U2OS; [11]): 30%; Population Healthy Nuclei (%) (U2OS; [11]): 7%; Population Hoechst High Intensity Objects (%) (U2OS; [11]): 12%; Population Membrane Permeable-Phenotype (%) (U2OS; [11]): 100%; Population Mitochondria Different-Phenotype (%) (U2OS; [11]): 100%; Population Mitotic Cells (%) (U2OS; [11]): 0%; Population Normal (%) (U2OS; [11]): 87%; Population Pyknosed Nuclei (%) (U2OS; [11]): 61%; Population Tubulin-Different-Phenotype (%) (U2OS; [11]): 100%; Total Cell Count (U2OS; [11]): 203; Population Apoptotic (%) (U2OS; [12]): 96%; Population Fragmented Nuclei (%) (U2OS; [12]): 21%; Population Healthy Nuclei (%) (U2OS; [12]): 38%; Population Hoechst High Intensity Objects (%) (U2OS; [12]): 23%; Population Membrane Permeable-Phenotype (%) (U2OS; [12]): 96%; Population Mitotic Cells (%) (U2OS; [12]): 3%; Population Normal (%) (U2OS; [12]): 76%; Population Pyknosed Nuclei (%) (U2OS; [12]): 40%; Total Cell Count (U2OS; [12]): 130; Growth Rate (HEK-293T; 6 h, replicate number 1, timepoint 6 hours): 0; Growth Rate (HEK-293T; 12 h, replicate number 1, timepoint 12 hours): 0; Growth Rate (HEK-293T; 18 h, replicate number 1, timepoint 18 hours): 0; Growth Rate (HEK-293T; 24 h, replicate number 1, timepoint 24 hours): 0
